Experimental data: paper PMC2212508 (The Journal of Experimental Medicine, 1998)
Like-named read-outs stand apart in the source and are kept apart here.

Tests used:
Format in all cases: cell-based
[1] = target: KV (Kv1.3), human T cells (Homo sapiens, UniProt P22001); test: whole-cell patch clamp, peak KV current
In short: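 Peripheral T cells came from healthy donors' venous blood by Ficoll-Hypaque. Recording was whole-cell at 20–25°C in Ringer, with a 160 mM K+ aspartate/10 mM EGTA pipette (pH 7.2). Pulses of 200 ms went from −80 to +30 mV every 30 s. Each steroid was bath-applied at 60 μM. Percent inhibition of peak KV current is mean ± SD, ≥3 experiments.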

[2] = target: KCa (hKCa4), activated human T cells (Homo sapiens, UniProt O15554); test: whole-cell patch clamp, KCa slope conductance near -80 mV
KCa (hKCa4), activated human T cells, sequence (O15554 whole entry): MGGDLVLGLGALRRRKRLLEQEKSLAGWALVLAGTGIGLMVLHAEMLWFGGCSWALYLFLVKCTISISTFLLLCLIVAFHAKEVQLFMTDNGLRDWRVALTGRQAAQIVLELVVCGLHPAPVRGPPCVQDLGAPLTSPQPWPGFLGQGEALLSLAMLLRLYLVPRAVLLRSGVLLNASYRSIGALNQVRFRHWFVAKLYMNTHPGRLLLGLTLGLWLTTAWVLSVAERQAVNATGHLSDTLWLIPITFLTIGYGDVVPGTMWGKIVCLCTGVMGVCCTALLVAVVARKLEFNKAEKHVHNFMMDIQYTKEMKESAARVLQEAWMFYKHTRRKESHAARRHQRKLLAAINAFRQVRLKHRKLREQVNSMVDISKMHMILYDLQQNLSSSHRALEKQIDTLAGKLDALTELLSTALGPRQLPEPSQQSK
In short: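 Human T-cell blasts were made from Ficoll-isolated blood T cells with 10 μg/ml PHA. KCa was opened by dialysis with a pipette of 140 mM K+ aspartate, 7.8 mM CaCl2 and 10 mM EGTA (nominal 1 μM free Ca2+, pH 7.2). Ramps of 200 ms went from −120 to +50 mV every 30 s. Each compound was applied at 60 μM. Slope-conductance inhibition near −80 mV is mean ± SD, ≥3 experiments.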

[3] = target: T1, Kv3.1 (Mus musculus, UniProt P15388); test: whole-cell patch clamp; conditions: read-out: % inhibition at 30 μM
T1 sequence (P15388 1-511): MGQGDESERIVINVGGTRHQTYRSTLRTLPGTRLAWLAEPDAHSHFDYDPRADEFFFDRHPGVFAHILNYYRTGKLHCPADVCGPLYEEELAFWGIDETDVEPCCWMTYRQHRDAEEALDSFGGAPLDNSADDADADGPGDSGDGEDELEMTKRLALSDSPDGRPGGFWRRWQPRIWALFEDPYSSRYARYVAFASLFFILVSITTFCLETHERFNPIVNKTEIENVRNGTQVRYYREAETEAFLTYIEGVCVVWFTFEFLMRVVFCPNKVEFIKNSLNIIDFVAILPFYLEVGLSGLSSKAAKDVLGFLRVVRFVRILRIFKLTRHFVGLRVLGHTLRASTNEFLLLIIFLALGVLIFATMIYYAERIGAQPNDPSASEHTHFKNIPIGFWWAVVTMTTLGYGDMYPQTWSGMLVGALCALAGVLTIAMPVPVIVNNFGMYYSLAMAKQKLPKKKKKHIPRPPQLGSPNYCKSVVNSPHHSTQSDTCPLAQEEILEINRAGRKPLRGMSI
In short: (§1)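 Cell lines stably expressing each cloned KV channel, cultured in RPMI 1640 with 10% heat-inactivated FBS at 37°C and 5% CO2. Whole-cell currents were recorded at 20–25°C in mammalian Ringer. The pipette held 160 mM K+ aspartate, 10 mM EGTA, pH 7.2. Steps of 200 ms went from −80 to +30 mV every 30 s. Test compound was bath-applied at 30 μM. Inhibition of peak current is mean ± SD from ≥3 experiments.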

[4] = tested on: Kv1.4; test: whole-cell patch clamp; conditions: LTK cells; depolarizing pulses to +30 mV
In short: as §1

[5] = target: Kv1.3 (cloned) (Mus musculus, UniProt P16390); test: whole-cell patch clamp; conditions: read-out: % inhibition at 30 μM
Kv1.3 (cloned), sequence (P16390 whole entry): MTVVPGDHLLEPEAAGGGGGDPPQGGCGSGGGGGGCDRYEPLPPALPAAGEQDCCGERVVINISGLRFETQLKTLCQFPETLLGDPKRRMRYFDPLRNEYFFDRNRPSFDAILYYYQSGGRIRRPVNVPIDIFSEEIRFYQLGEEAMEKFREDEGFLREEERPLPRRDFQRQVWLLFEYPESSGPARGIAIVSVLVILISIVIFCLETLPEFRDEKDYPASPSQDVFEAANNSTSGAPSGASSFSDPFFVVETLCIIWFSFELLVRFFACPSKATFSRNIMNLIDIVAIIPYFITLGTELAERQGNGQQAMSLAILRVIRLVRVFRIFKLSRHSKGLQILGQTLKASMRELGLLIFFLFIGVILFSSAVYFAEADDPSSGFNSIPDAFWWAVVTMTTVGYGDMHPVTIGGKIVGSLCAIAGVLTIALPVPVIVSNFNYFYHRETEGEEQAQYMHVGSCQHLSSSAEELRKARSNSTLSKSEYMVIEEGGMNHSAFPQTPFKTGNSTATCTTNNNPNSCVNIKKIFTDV
In short: as §1

[6] = target: hSKM1 (Homo sapiens, UniProt P35499); test: whole-cell patch clamp, peak Na+ current; conditions: read-out: % inhibition at 30 μM
hSKM1, sequence (P35499 whole entry): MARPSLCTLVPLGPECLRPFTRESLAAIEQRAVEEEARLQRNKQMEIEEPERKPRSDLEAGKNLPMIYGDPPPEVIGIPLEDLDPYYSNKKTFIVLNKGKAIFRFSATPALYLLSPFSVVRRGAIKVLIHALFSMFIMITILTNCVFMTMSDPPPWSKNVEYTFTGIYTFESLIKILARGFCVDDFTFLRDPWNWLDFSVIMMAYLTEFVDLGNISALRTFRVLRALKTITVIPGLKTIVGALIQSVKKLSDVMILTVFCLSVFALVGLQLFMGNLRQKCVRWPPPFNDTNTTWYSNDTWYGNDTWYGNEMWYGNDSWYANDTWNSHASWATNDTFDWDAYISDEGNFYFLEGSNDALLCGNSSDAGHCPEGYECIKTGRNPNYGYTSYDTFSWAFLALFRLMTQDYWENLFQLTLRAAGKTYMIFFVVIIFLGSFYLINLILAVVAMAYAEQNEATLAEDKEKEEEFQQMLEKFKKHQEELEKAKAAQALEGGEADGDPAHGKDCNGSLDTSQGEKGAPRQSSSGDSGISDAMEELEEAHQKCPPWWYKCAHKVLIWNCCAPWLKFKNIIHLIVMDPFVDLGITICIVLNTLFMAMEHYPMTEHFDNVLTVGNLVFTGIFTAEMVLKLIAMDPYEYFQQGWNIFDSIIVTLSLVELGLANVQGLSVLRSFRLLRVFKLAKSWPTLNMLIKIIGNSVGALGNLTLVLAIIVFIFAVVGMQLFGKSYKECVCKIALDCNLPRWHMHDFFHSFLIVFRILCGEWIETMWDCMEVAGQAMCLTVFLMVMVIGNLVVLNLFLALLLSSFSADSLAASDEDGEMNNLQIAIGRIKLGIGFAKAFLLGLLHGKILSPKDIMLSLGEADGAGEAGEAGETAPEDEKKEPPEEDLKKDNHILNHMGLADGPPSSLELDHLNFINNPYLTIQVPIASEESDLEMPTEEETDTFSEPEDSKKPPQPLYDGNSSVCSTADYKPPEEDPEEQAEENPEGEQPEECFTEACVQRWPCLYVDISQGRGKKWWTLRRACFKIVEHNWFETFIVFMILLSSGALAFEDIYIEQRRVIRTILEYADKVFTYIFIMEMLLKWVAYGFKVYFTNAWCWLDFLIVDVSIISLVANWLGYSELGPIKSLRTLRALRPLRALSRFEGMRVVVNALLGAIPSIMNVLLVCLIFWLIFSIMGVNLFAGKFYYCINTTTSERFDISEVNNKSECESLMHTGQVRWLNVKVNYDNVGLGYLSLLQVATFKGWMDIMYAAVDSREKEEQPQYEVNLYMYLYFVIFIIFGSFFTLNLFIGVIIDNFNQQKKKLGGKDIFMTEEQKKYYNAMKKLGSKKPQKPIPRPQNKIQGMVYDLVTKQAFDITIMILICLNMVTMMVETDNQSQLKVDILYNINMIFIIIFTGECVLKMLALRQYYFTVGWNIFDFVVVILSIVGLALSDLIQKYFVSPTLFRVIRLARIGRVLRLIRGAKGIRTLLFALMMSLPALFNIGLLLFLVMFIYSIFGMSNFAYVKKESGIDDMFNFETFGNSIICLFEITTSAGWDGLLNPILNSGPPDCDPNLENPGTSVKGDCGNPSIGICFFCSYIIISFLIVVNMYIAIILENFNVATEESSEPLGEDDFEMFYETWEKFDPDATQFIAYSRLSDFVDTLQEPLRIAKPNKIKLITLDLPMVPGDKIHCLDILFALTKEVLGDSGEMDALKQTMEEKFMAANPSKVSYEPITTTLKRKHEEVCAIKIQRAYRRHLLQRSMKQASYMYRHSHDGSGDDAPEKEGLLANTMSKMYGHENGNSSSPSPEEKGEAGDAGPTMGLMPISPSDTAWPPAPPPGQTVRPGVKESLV
In short: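 Cloned hSKM1 Na+ channel was expressed in a cultured cell line and recorded by whole-cell patch clamp at 20–25°C, with mammalian Ringer as bath. Peak Na+ current was taken at +10 mV. Test compound was applied at 30 μM. Percent inhibition is mean ± SD from at least three experiments.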

KV (Kv1.3), human T cells, sequence (P22001 whole entry): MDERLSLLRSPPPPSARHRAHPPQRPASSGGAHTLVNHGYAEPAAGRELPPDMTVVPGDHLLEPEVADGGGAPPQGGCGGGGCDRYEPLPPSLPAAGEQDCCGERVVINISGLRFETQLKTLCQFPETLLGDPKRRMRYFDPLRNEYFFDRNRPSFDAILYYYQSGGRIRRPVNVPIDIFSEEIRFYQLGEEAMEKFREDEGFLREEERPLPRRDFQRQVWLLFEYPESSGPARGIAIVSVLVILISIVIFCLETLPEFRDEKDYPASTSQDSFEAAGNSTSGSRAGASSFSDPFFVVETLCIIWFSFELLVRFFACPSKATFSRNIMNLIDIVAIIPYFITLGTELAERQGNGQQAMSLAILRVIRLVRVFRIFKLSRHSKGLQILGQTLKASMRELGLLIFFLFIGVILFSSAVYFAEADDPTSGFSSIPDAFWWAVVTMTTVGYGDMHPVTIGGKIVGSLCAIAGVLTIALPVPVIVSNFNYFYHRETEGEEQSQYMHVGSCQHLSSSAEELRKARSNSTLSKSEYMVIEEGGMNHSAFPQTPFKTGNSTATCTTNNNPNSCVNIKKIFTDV

**Q.** For `CC(=O)[C@@]1(O)CC[C@H]2[C@@H]3CCC4=CC(=O)CC[C@]4(C)[C@H]3CC[C@@]21C` [OHP, 17α-hydroxy-4-pregnene-3,20-dione], which inhibition at 60 µM ([1]; read-out: OHP) is on record?
**A.** 12 ± 6%

**Q.** With `C[C@]12CC[C@H](O)CC1=CC[C@@H]1[C@@H]2CC[C@]2(C)C(=O)CC[C@@H]12` [DHEA] as the molecule, how does the inhibition at 60 µM ([1]; read-out: DHEA) read?
**A.** 10 ± 6%

**Q.** With `C[C@]12CCC(=O)C=C1CC[C@@H]1[C@@H]2[C@@H](O)C[C@]2(C=O)[C@@H](C(=O)CO)CC[C@@H]12` [Aldosterone] as the molecule, how does the inhibition at 60 µM ([1]; read-out: Aldosterone) read?
**A.** 12 ± 13%

**Q.** Which inhibition at 60 µM ([2]; read-out: Estradiol) does the source give for `C[C@]12CC[C@@H]3c4ccc(O)cc4CC[C@H]3[C@@H]1CC[C@@H]2O` [Estradiol] here?
**A.** 8 ± 10%

**Q.** And the inhibition at 60 µM ([1]; read-out: Estradiol)?
**A.** 24 ± 7%

**Q.** How did the inhibition at 60 µM ([1]; read-out: Testosterone) turn out when `C[C@]12CC[C@H]3[C@@H](CCC4=CC(=O)CC[C@@]43C)[C@@H]1CC[C@@H]2O` [Testosterone] was run?
**A.** 17 ± 12%

**Q.** With `CC(=O)[C@H]1CC[C@H]2[C@@H]3CCC4=CC(=O)CC[C@]4(C)[C@H]3CC[C@]12C` [progesterone] as the molecule, how does the inhibition at 30 µM [3] read?
**A.** 53 ± 3%

**Q.** What about the “% inhibition at 30 μM” value [4] of the same molecule?
**A.** 23 ± 8%

**Q.** And the inhibition at 30 µM [5]?
**A.** 44 ± 9%

**Q.** And the inhibition at 60 µM ([2]; read-out: Progesterone)?
**A.** 34 ± 11%

**Q.** And the inhibition at 30 µM [6]?
**A.** 11 ± 1%

**Q.** With `C[C@]12CCC(=O)C=C1CC[C@@H]1[C@@H]2[C@@H](O)C[C@@]2(C)[C@H]1CC[C@]2(O)C(=O)CO` [Cortisol] as the molecule, how does the inhibition at 60 µM ([1]; read-out: Cortisol) read?
**A.** 13 ± 4%

**Q.** Which results are given for `CC#C[C@]1(O)CC[C@H]2[C@@H]3CCC4=CC(=O)CCC4=C3[C@@H](c3ccc(N(C)C)cc3)C[C@@]21C` [RU 486]?
**A.** inhibition at 60 µM ([2]; read-out: RU 486): 55 ± 12%; inhibition at 60 µM ([1]; read-out: RU 486): 61 ± 15%
